Measured values of several laboratories.
Lines come from different studies, so protocols differ. In brackets after ≈: the same amount, converted by molar mass.

`C#Cc1ccc(C=NNC(=O)c2cc(Br)cc(Br)c2O)c(O)c1` gave an MIC80 of greater than 16 µg/mL (Aspergillus fumigatus; microbial growth; 48 h, pH 6.5).
With `C[C@@H](O)[C@H]1C(=O)N2C(C(=O)O)=C(SCCN=CN)C[C@H]12` the MIC was less than 1 µg/mL (Enterococcus faecalis; microbial growth; VRE; drug-resistant strain).
For `COc1ccc(C=NNC(=S)N[N+](=O)[O-])cc1OC`, the IC50 was 1200 µM (Leishmania major; parasite growth, MTT; 72 h, promastigote).
`C#Cc1ccc(C=NNC(=O)c2ccc(Br)c(Br)c2)c(O)c1` gave an MIC80 of greater than 16 µg/mL (Aspergillus fumigatus; microbial growth; 48 h, pH 6.5).
The MIC of `O=C(O)c1cn(C2CC2)c2cc(N3CCNCC3)c(F)cc2c1=O` is reported as less than 1 µg/mL (Enterococcus faecalis; microbial growth; VRE; drug-resistant strain).
With `O=[N+]([O-])NC(=S)NN=Cc1ccc(Br)cc1` the IC50 was 424 µM (Leishmania major; parasite growth; J774.A1; 72 h, intracellular, amastigote).
With `C#Cc1cccc(O)c1C=NNC(=O)c1ccc(Br)cc1` the MIC80 was greater than 32 µg/mL (Aspergillus fumigatus; microbial growth; 48 h, pH 6.5).
`COC(=O)C1=C(C)NC(C)=C(C(=O)OC(C)(C)CN(C)CCC(c2ccccc2)c2ccccc2)C1c1cccc([N+](=O)[O-])c1` (stereo not drawn) gave an MIC of greater than 250 µM (Aspergillus fumigatus; microbial growth, broth dilution; 48 h).
With `C=C(CN(C(=O)c1c(C(F)F)nn(C)c1F)C1CC1)c1ccc(Cl)cc1Cl` the EC50 was 0.0232 µg/mL (≈ 0.0555 µM) (Ustilaginoidea virens; microbial growth; 12 h).
